According to publication PMC4073670 (Nature, 2011):
Values joined by “and” are separate entries in the source; they are usually repeats but may differ in a detail not shown here. Equal values may be shown once. Square brackets hold non-standard residues; d marks the D form. Ends that are not written are not given here.

Legend:
tau K12 = assay: Tau K12 inhibition assay, un-seeded; assay type: biochemical, human; details: 50 μM K12, pH 7.4, 37°C
VQIVYK = VQIVYK inhibition assay; assay type: biochemical; details: 25 mM MOPS pH 7.2, 100 μM ThS, room temperature; for VQIVYK fibrillation inhibition, equimolar peptide: equimolar ratio with VQIVYK
tau K19 [1] = assay: Electron microscopy of K19 fibrillation; assay type: biochemical, human; details: incubation with peptide; negative stain, 1% uranyl acetate
Procedure, shortened: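 Recombinant K19 (E. coli BL21(DE3); boiled lysate, cation exchange) was incubated at 50 μM with peptide. Buffer was 250 mM sodium phosphate pH 7.4 with 1 mM DTT, 12.5 μM heparin and 10 μM ThS, held quiescent at 37°C. Samples were spotted on glow-discharged carbon/formvar copper grids for 3 min, rinsed with water, stained with 1% uranyl acetate for 90 s, and imaged by TEM.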

amyloid beta(1-42) = assay: Amyloid beta fibrillation assay; assay type: biochemical; details: 11.5 μM Aβ1-42, 11.5 μM D-TLKIVW, 10 μM ThT, 100 mM Bicine pH 9.1, 37°C, 4 replicates
Procedure, shortened: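 Aβ1-42 was diluted to 0.2 mg/ml in 50 mM NH4OH and 0.2 μm filtered. Final mix: 11.5 μM Aβ1-42, 10 μM ThT, 23 mM NH4OH, 100 mM Bicine pH 9.1, with or without 11.5 μM test D-peptide. Four replicates were run at 37°C with continuous 960 rpm shaking (1 mm diameter), reading ThT every minute at Ex 444/Em 482.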

VQIVYK fibers = assay: 1H NMR binding to VQIVYK fibers
soluble VQIVYK = assay: 1H NMR binding to soluble VQIVYK; details: even at 70-fold molar excess of soluble VQIVYK, pH 5.0, 283 K
tau fiber elongation = tau fiber elongation (Homo sapiens, UniProt P10636); assay: Tau fibrillation kinetic analysis; assay type: biochemical; details: increasing concentrations of inhibitor peptide
Procedure, shortened: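 Nucleation (k1) and propagation (k2) rates were fitted from the ThS fibrillation traces of the tau construct assays. The fit used the Finke-Watzky 2-step form, with plateau values fixed first and the remaining parameters fitted by non-linear least-squares regression.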

[2] = test system: tau segment VQIVYK, and the K12 and K19 tau constructs; assay: Fibrillation of tau segment VQIVYK and tau constructs K12 and K19; assay type: biochemical, human
Procedure, shortened: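 Un-seeded ThS fibrillation with peptides at specified molar ratios. For K12/K19: 50 μM protein, 250 mM phosphate pH 7.4, 1 mM DTT, 12.5 μM heparin, 10 μM ThS, 37°C; K12 shaken at 900 rpm, K19 quiescent; read every 15 min (ex 440/em 510). For VQIVYK: 25 mM MOPS pH 7.2 with PTFE beads, room temperature, read every 2 min. At least 3 replicates; lag time is the mean time to cross a threshold.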

tau K19 [3] = assay: Tau K19 inhibition assay; assay type: biochemical, human; details: equimolar ratio with K19; 50 μM K19, pH 7.4, 37°C, quiescent
Procedure, shortened: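 K19 was expressed in E. coli BL21(DE3) with 1 mM IPTG and purified by boiling and cation exchange. Reactions held 50 μM K19 in 250 mM sodium phosphate pH 7.4 with 1 mM DTT, 12.5 μM heparin (6000 MW) and 10 μM ThS. Peptide was added from a 0.5 mM stock. Plates were read every 15 min (ex 440/em 510) at 37°C, quiescent, with 2 s shaking before reads. At least 3 replicates; lag time is the mean threshold-crossing time ± SD.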

[4] = test system: HIV-1 infection of TZM-bl cells; assay: Effect of WW61, GIHKQK and PYKLWN on HIV-1 infection; assay type: cell-based; details: 150, 30, 6, 1.2 and 0 μg/ml during preincubation with virus
[5] = test system: HIV-1 infection of TZM-bl cells; assay: Effect of WW61 on poly-lysine mediated enhancement of HIV-1 infection; assay type: cell-based; details: poly-lysine/WW61 100, 20, 4, 0.8, 0.16, 0.032, 0.064 and 0 μg/ml during preincubation with virus
Procedure, shortened: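 The HIV-1 CCR5-tropic molecular clone came from 293T transfection, with p24 by ELISA. Poly-lysine was mixed 1:1 with test compound. 5-fold dilutions (100, 20, 4, 0.8, 0.16, 0.032, […], 0 μg/ml) were preincubated with an equal volume of virus for 5 min at room temperature. Of each, 20 μl went onto 180 μl TZM-bl cells (LTR-lacZ). β-galactosidase in lysates was read 2 days later by luminescence (RLU/s).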

K19 fibers = assay: Nanogold binding to K19 fibers, electron microscopy blind counting; parameters: species or system human; details: z-test versus unconjugated nanogold
Procedure, shortened: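 Cys-Gly3-extended test D-peptide or scrambled control (60 nmol) was conjugated to 6 nmol monomaleimido nanogold (1 h, room temperature) and freed of peptide by 10 kDa cut-off. K19 fibers (100 μM K19, 25 μM heparin, overnight at 37°C, pH 7.4) were sonicated and washed. 10 nM conjugate or control was incubated 1 h with 1.67 μM fibers (by monomer) in 25 mM MOPS pH 7.2, then gold-enhanced for EM. Fiber-bound particles were counted blind as end or side.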

ends of K19 fibers = assay: Nanogold localization to fiber ends, electron microscopy blind counting; assay type: binding, human; details: for nanogold at fiber ends, significance vs nanogold alone: z-test versus unconjugated nanogold
Procedure, shortened: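 Cys-GGG-extended D-peptides were coupled to monomaleimido nanogold for 1 h at room temperature, and unbound peptide was removed by 10-kDa filtration. Conjugate (10 nM) was incubated 1 h with sonicated, heparin-free K19 fibers (1.67 μM by monomer) in 25 mM MOPS pH 7.2. Gold was enlarged with Goldenhance before EM. Particles within a 15 nm cutoff were scored as end- or side-bound by a blinded microscopist.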

[6] = molecular target: T1, tau VQIVYK segment fibers (Homo sapiens); assay: NMR
T1 chain: VQIVYK

tau fiber elongation, sequence (P10636 186-283 isoform P10636-2 limits assumed): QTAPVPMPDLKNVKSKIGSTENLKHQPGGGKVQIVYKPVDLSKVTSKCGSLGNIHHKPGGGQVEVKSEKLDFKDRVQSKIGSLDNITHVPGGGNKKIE

D-TLKIVW
delay of K12 fibrillation, five-fold molar excess (tau K12; five-fold molar excess, some experimental replicates): more than two weeks in some experimental replicates | K12 fiber formation delay, sub-equimolar peptide (tau K12; sub-equimolar concentration relative to K12): delays fiber formation even at sub-equimolar concentration | VQIVYK fiber formation delay, sub-equimolar peptide (VQIVYK; sub-equimolar concentration relative to VQIVYK): delays fiber formation even at sub-equimolar concentration | K19 fibrillation by electron microscopy (tau K19 [1]): prevents K19 fibrillation | block of amyloid beta fibrillation (amyloid beta(1-42)): unable to block the fibrillation of amyloid beta | estimated affinity constant for fibers (VQIVYK fibers; 1H NMR, 500 MHz, fibers containing 0 to 1500 μM VQIVYK monomers): low micromolar range | standard free binding energy (ΔGbinding) (VQIVYK fibers; from apparent Kd of 2 μM, VQIVYK fibers): ~ 7.4 kcal/mol and 7.4 kcal/mol | change in indole proton chemical shift with soluble VQIVYK (soluble VQIVYK): Only a slight change in the chemical shifts | fiber elongation rate (tau fiber elongation): fiber elongation rate decreases in the presence of increasing concentrations of inhibitor peptide | lag time in un-seeded reactions ([2]; un-seeded reactions): large increase in lag time

D-LKTWIV
K19 fibrillation inhibition, equimolar peptide (tau K19 [3]): little inhibitory effect | VQIVYK fibrillation inhibition, equimolar peptide (VQIVYK): little inhibitory effect | change in indole proton chemical shift with soluble VQIVYK (soluble VQIVYK): Only a slight change in the chemical shifts

H-[W-H-K-chAla-W-hydroxyTic]-OH [WW61]
effect on HIV infectivity in the absence of SEVI [4]: does not affect HIV infectivity | effect on poly-lysine mediated HIV infectivity [5]: no inhibitory effect on poly-lysine mediated HIV infectivity

D-TIKWVL
K19 fibrillation inhibition, equimolar peptide (tau K19 [3]): little inhibitory effect | VQIVYK fibrillation inhibition, equimolar peptide (VQIVYK): little inhibitory effect

L-TLKIVW
effectiveness of diastereomer relative to D-TLKIVW ([2]; diastereomer compared with D-TLKIVW, ThS fluorescence): less effective than D-TLKIVW

D-TIWKVL
K19 fibrillation inhibition, equimolar peptide (tau K19 [3]): little inhibitory effect | VQIVYK fibrillation inhibition, equimolar peptide (VQIVYK): little inhibitory effect

CGGG-(D)-LKTWIV [nanogold-D-LKTWIV]
nanogold bound to fibers, significance vs nanogold alone (K19 fibers): does not differ significantly from nanogold alone | nanogold at fiber ends, significance vs nanogold alone (ends of K19 fibers): does not differ significantly from nanogold alone

CGGG-(D)-TLKIVW [nanogold-D-TLKIVW]
nanogold bound to fibers, significance vs nanogold alone (K19 fibers): significantly different from nanogold alone | number of fiber-bound nanogold particles localizing to fiber ends (xend), n = 86 (ends of K19 fibers; n = 86, 10 nM conjugate, 1.67 μM K19 fibers, pH 7.2, 1 hour): 49 | nanogold at fiber ends, significance vs nanogold alone (ends of K19 fibers): significantly different from nanogold alone

[dT][dL][dK][dI][dV][dW] [D-TLKIVW]
Kd [6]: ~2000 nM
